According to ChEMBL document CHEMBL3992510, “Urea Derivatives of 2-Aryl-benzothiazol-5-amines: A New Class of Potential Drugs for Human African Trypanosomiasis” (J Med Chem, 2017):

Key:
[1] = Ratio of drug level in brain to plasma in mouse at 5 mg/kg, ip administered as single dose measured at 1 hr post dose by liquid chromatography/tandem mass spectrometric analysis; format: ADME, organism-based
Summary of the method: (§1)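 Single ip dose of 5 mg/kg in 5% DMSO/7% Tween 80/3% EtOH in 0.9% saline, three mice per compound (six for one compound). At 1 h, plasma is separated by centrifugation and brain homogenized in acetonitrile. Both are quantified by LC-MS/MS, with brain corrected for 3% v/w blood. Brain/plasma ratio is reported as mean ± SEM.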

[2] = test system: Trypanosoma brucei brucei; experiment: Antitrypanosomal activity against Trypanosoma brucei brucei BF427 assessed as growth inhibition measured after 48 hrs by Alamar blue assay; format: functional; settings: BF427, 48 h
Summary of the method: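 Bloodstream-form parasites in HMI-9 medium are exposed to serial compound dilutions in triplicate. Viability is read with Alamar Blue at 48 h. EC50 and EC90 come from nonlinear regression. Pentamidine isethionate is the control.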

[3] = test system: HepG2; experiment: Cytotoxicity against human HepG2 cells assessed as growth inhibition after 48 hrs by Alamar blue assay; format: cell-based; settings: for EC50: Homo sapiens, HepG2, 48 h; for EC90: human, hepg2, 48 h
Summary of the method: (§2)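 CRL-8155 lymphoblasts or HepG2 hepatocellular carcinoma cells are exposed 48 h to serial compound dilutions in quadruplicate. Growth is read with Alamar Blue, and 50% and 90% inhibitory concentrations come from nonlinear regression. Quinacrine is the control.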

[4] = Selectivity index, ratio of EC50 for human HepG2 cells to EC50 for Trypanosoma brucei brucei BF427; format: toxicity; settings: read-out: Ratio EC50
[5] = Selectivity index, ratio of EC50 for human CRL8155 cells to EC50 for Trypanosoma brucei brucei BF427; format: toxicity; settings: read-out: Ratio EC50
[6] = Cytotoxicity against human CRL8155 cells assessed as growth inhibition after 48 hrs by Alamar blue assay; format: cell-based; settings: for EC50: Homo sapiens, CRL8155, 48 h; for EC90: human, crl8155, 48 h; summary of the method: as §2
[7] = test system: Liver; experiment: Half life in mouse liver microsomes at 1.5 uM in presence of NADPH by liquid chromatography/tandem mass spectrometric analysis; format: ADME, microsome
[8] = Stability in human liver microsomes assessed as compound remaining at 1.5 uM in presence of NADPH measured after 60 mins by liquid chromatography/tandem mass spectrometric analysis; format: ADME, microsome; settings: read-out: Stability
Summary of the method: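 Pooled liver microsomes (0.5 mg/mL) are preincubated 5 min at 37 °C in 0.16 M KH2PO4 with 1 mM NADPH, then test compound is added at 1.5 μM. Aliquots are quenched with 4 volumes of acetonitrile at 0, 5, 10, 15, 30 and 60 min and analyzed by LC-MS/MS. Percent remaining at 5 or 60 min is given when t1/2 is outside the 5–60 min range. Controls: testosterone, dextromethorphan.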

[9] = Stability in mouse liver microsomes assessed as compound remaining at 1.5 uM in presence of NADPH measured after 5 mins by liquid chromatography/tandem mass spectrometric analysis; format: ADME, microsome; settings: read-out: Stability
[10] = test system: Liver; experiment: Half life in human liver microsomes at 1.5 uM in presence of NADPH by liquid chromatography/tandem mass spectrometric analysis; format: ADME, microsome
[11] = Drug level in mouse plasma at 5 mg/kg, ip administered as single dose measured at 1 hr post dose by liquid chromatography/tandem mass spectrometric analysis; format: ADME, organism-based; summary of the method: as §1
[12] = Drug level in mouse brain at 5 mg/kg, ip administered as single dose measured at 1 hr post dose by liquid chromatography/tandem mass spectrometric analysis; format: ADME, organism-based; settings: read-out: Drug uptake; summary of the method: as §1

Compound	BPR [1]	EC50 [2]	EC90 [2]	t1/2 [7]	remaining at 1 h, 1.5 µM [8]	remaining at 5 min, 1.5 µM [9]	t1/2 [10]	concentration at 1 h [11]	concentration at 1 h [12]	EC50 [3]	EC90 [3]	selectivity ratio [4]	selectivity ratio [5]	EC50 [6]	EC90 [6]
O=C(NCCc1nc(-c2ccccc2)cs1)c1ccccc1	0.3														
O=C(NCCc1nc(-c2ccccc2)cs1)N1CCCCC1	0.613														
O=C(Nc1ccc2sc(-c3ccccc3)nc2c1)N1CCCCC1		366 nM	809 nM	17 min	62%					> 50000 nM	> 50000 nM	> 137	> 137	> 50000 nM	> 50000 nM
O=C(NCCc1nc(-c2cccc(F)c2)cs1)N1CCC(F)(F)CC1		164 nM	230 nM	< 5 min		20%	5.8 min			> 50000 nM	> 50000 nM	> 305	> 305	> 50000 nM	> 50000 nM
O=C(Nc1ccc2oc(-c3ccccc3)nc2c1)N1CCCCC1		2800 nM	9300 nM	11 min	77%										
Cl.S=C(NCCc1nc(-c2ccccc2)cs1)N1CCCCC1	0.089	24.3 nM	42.4 nM	< 5 min		1.8%	8.2 min	2 µM	0.187 µM	> 50000 nM	> 50000 nM	> 2060	> 2060	> 50000 nM	> 50000 nM
O=C(NCCc1nc(-c2cccc(F)c2)cs1)N1CCC(F)CC1		36.6 nM	57.5 nM	< 5 min		5.5%	5.6 min			> 50000 nM	> 50000 nM	> 1370	> 1370	> 50000 nM	> 50000 nM
S=C(NCCc1nc(-c2ccccc2)cs1)c1ccccc1		1440 nM	2630 nM	< 5 min		0%									
O=C(NCCc1nc(-c2cccc(F)c2)cs1)N1CCCC(F)C1 (stereo not drawn)		28.5 nM	55.7 nM	< 5 min		18%	10 min			> 50000 nM	> 50000 nM	> 1750	> 1750	> 50000 nM	> 50000 nM

Now from value to compound, other results behind:

BPR [1]	EC50 [2]	EC90 [2]	t1/2 [7]	remaining at 1 h, 1.5 µM [8]	remaining at 5 min, 1.5 µM [9]	t1/2 [10]	concentration at 1 h [11]	concentration at 1 h [12]	Compound	EC50 [3]	EC90 [3]	selectivity ratio [4]	selectivity ratio [5]	EC50 [6]	EC90 [6]
	2380 nM	7740 nM	50 min	53%					O=C(Nc1ccc2sc(-c3ccccc3)nc2c1)c1ccccc1						
	7840 nM	9900 nM	< 5 min		0%				CC(C)(Cc1csc(-c2ccccc2)n1)NC(=O)N1CCCCC1						
	325 nM	817 nM	18 min			30 min	3.4 µM	4.24 µM	O=C(Nc1ccc2sc(-c3ccccc3)nc2c1)N1CCCC1	> 50000 nM	> 50000 nM	> 154	> 154	> 50000 nM	> 50000 nM
	108 nM	168 nM	< 5 min		14%	5.1 min			O=C(NCCc1nc(-c2cccc(F)c2)cs1)N1CCCC(F)(F)C1	> 50000 nM	> 50000 nM	> 463	> 463	> 50000 nM	> 50000 nM
7.92	934 nM	1660 nM					2.81 µM	21.7 µM	O=C(Nc1ccc2sc(-c3ccc(F)c(F)c3)nc2c1)N1CCC(F)(F)C1	> 50000 nM	> 50000 nM	> 54	> 54	> 50000 nM	> 50000 nM
	1300 nM	2400 nM	< 5 min		0%				CC(C)(CNC(=O)N1CCCCC1)c1nc(-c2ccccc2)cs1						
